Screening data deposited in PubChem BioAssay by Broad Institute.
ERp5 block = inhibitors of ERp5-driven insulin aggregation, primary screen, biochemical, turbidity, absorbance 650 nm, single point; 90 min; Protein disulfide-isomerase A6 (Homo sapiens), Q15084; 350,000 compounds, 0.05% hits; inhibition, % at 9.99 µM; AID 651711, 2012;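 active = mean replicate inhibition above about 25%, with every replicate also reaching it, limit read from the data, passing the limit was not always enough; inconclusive = only one of those two criteria met; inactive = neither criterion met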
MLL AF4-AF9 inh = inhibitors of AF4 peptide binding to AF9, primary screen, biochemical, AlphaScreen, biotin-AF4 peptide, FLAG-AF9, single point. AID 651704, 2012. inhibition, % at 10 µM. Protein AF-9 (Homo sapiens), P42568. 350,000 compounds, 0.47% hits;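 active = every replicate reaching a set inhibition limit, whatever the replicate mean, cut at about 25% in these data; inconclusive = mean inhibition reaches that limit but some replicates miss it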;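 note: 0% = plate neutral control median and 100% = total signal loss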
FN deposition inh = inhibitors of fibronectin matrix deposition, primary screen, AH1F cells, Alexa488-fibronectin fluorescence, plate reader; AH1F fibroblasts, overnight; inhibition, % at 12.6 µM; 350,000 compounds, 0.086% hits; AID 743247, 2014;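 active = mean inhibition across replicates of 30% or more, regardless of how many single replicates reach that level; inconclusive = mean under 30% yet at least half of replicates reach 30%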;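 note: positive control wells lacked labelled fibronectin entirely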
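Material: AH1F fibroblast monolayer depositing Alexa488-labelled fibronectin into matrix | Input: 10000 AH1F cells/well | Medium: DMEM plus 2% serum, read in PBS | Reagent: Alexa488-fibronectin, 24 nM final in well | Compound dosing: One dose per compound, pinned | Schedule: 1 h adhesion, overnight exposure | Measured by: Fluorescence at 485 nm excitation, 525 nm emission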
PDI turbidity = inhibitors of human PDI, primary screen, biochemical, turbidity, single point, plate reader; PDI insulin aggregation turbidity, A650, 90 min; inhibition, % at 10 µM; 350,000 compounds, 0.052% hits;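 active = mean inhibition across replicates of 30% or more, whatever share of single replicates reach that level; inconclusive = mean inhibition below 30% while every single replicate reaches 30%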
FGF22 binding = binders of human FGF22 protein, primary screen, FGF22 synaptogenesis inhibitor project, biophysical, thermal shift, single point | recombinant FGF22 thermal shift, SYPRO orange fluorescence; percent of sucrose octasulfate shift, DMSO zero | activity (Tm shift, normalised), % at 9.99 µM | 340,000 compounds, 1.5% hits | AID 651658, 2012;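 active = mean Tm shift, scaled 0 neutral to 100 positive control, at about 1.3% or above, every replicate too, limit read from the data; inconclusive = no clear call, values can overlap the other calls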
Target sequence (Q9HCT0 whole entry, looked up): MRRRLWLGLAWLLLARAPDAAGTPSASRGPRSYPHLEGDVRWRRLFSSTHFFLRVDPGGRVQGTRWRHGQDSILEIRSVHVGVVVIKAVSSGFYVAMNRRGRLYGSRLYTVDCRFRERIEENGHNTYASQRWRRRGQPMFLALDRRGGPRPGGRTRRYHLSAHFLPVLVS
ARNT-TACC3 inh = disruptors of ARNT/TACC3 protein interaction, primary screen, biochemical, AlphaScreen, single concentration | AID 623870, 2012 | AlphaScreen His-ARNT PAS-B/GST-TACC3 binding, luminescence; TACC3 fragment carries E629A point mutation | 390,000 compounds, 0.66% hits | Transforming acidic coiled-coil-containing protein 3 (Homo sapiens), Q9Y6A5 | inhibition, % at 9.99 µM;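 active = mean inhibition of replicates at least 50% and at least half of replicates each reaching 50%; inconclusive = half or more replicates reach 50% but mean below 50%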;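 note: 0% = complete ARNT plus TACC3 wells and 100% = ARNT alone without TACC3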
Starred values were filed as active, the others as inactive; u = inconclusive; x = no result given; + = active, no number; ! = not active in a repeat. Sampled rows, rich in hits. Any-hit rate of the full collection: about 2.1%.

SMILES	ERp5 block	MLL AF4-AF9 inh	FN deposition inh	PDI turbidity	FGF22 binding	ARNT-TACC3 inh
C[C@H](CO)N1C[C@H](C)[C@H](CN(C)Cc2ccc(C(=O)Nc3ccccc3N)cc2)Oc2ccc(NC(=O)CCC(F)(F)F)cc2C1=O	4	0	x	x	0	-7
Cc1noc(C)c1S(=O)(=O)Nc1ccc2c(c1)C(=O)N([C@@H](C)CO)C[C@@H](C)[C@H](CN(C)S(=O)(=O)c1cn(C)cn1)OCCCC[C@@H](C)O2	3	0	2	x	34*	-2
COc1ccc(OC)c2c1C(=O)C(Cl)=C(Cl)C2=O	2	-8	60*	10	0	-2
CCN(CC)C(=O)COc1ccc2oc(-c3ccco3)cc(=O)c2c1	-1	-2	10	-34	44*	0
COc1ccccc1NC(=O)/C(C#N)=C/c1c(C)nn(-c2ccc(F)cc2)c1Cl	-1	-1	2	3	43*	-3
COc1cc(OC)c2c(-c3ccccc3)cc(=O)oc2c1C(CC(=O)N1CCCC1)c1ccc2c(c1)OCO2 (stereo not given)	-5	5	3	1	0	-4
CN1CCN(Cc2nc3ccccc3c(=O)n2Cc2nc(-c3ccc4ccccc4c3)cs2)CC1	13	1	-1	44*!	0	6
O=[N+]([O-])c1ccccc1S(=O)(=O)N/C(=N/S(=O)(=O)c1ccccc1)c1ccccc1	-1	5	16	1	43*	-4
CCOC(=O)/C=C(\C)Sc1cc(O)c2ccccc2c1O	-6	19	8	-5	0	77*
CCOC(=O)CSc1ccc2nnc(CCNS(=O)(=O)c3ccccc3)n2n1	-1	-1	-3	-6	1	-5
Cc1ccccc1S(=O)(=O)NCC[C@H]1CC[C@H](NS(=O)(=O)c2ccccc2C)[C@@H](CO)O1	3	3	x	x	0	5
NNC(=O)c1ccccc1-n1cccc1	0	-1	-2	-11	43*	x
Cc1ccc(C2CC(c3cccs3)=NN2C(=O)c2ccco2)o1 (stereo not given)	-2	0	1	11	44*	-5
O=C(Oc1ccc(Br)cc1)c1n[nH]c(=O)c2ccccc12	1	-1	-2	1	43*	-10
CC(C)NC(=O)Nc1cccc2c1O[C@H](CN(C)C)[C@@H](C)CN(C)C2=O	x	x	-12	x	x	x
C[C@H]1CN([C@@H](C)CO)C(=O)c2cc(NC(=O)Nc3ccccc3)ccc2O[C@@H]1CN(C)C(=O)Nc1cccc2ccccc12	4	0	x	x	0	3
C[C@H]1CN([C@@H](C)CO)C(=O)c2cc(N(C)C)ccc2O[C@@H]1CN(C)Cc1ccc(-c2ccccc2)cc1	-3	40*	x	x	0	16
Cc1cccc(S(=O)(=O)N[C@H]2CC[C@@H](CCn3cc(-c4ccccn4)nn3)O[C@H]2CO)c1	2	0	3	x	0	x
COc1ccccc1CNC(=O)c1cc(C2CC2)nc2c1cnn2C(C)C	0	-3	2	2	0	-7
C=CCn1c(CNc2ccccc2)nnc1SCC(=O)N/N=C/c1ccccc1O	x	x	x	7	x	+
CCOc1ccc(C(=O)Oc2cc(C)[nH]c(=O)c2[N+](=O)[O-])cc1	-1	-7	-11	6	0	-8
CCC(=O)NC(c1ccc(C)cc1)c1cc(Cl)c2cccnc2c1O (stereo not given)	x	x	x	6	x	-16
